Experimental data collected from several papers.
Lines come from different studies, so protocols differ.
Sample: plasma

| SMILES | species | route | dose | notes | endpoint | value |
| --- | --- | --- | --- | --- | --- | --- |
| COc1cc(C(=O)NC2CCN(C)CC2)c(F)cc1Nc1ncc(C(F)(F)F)c(Oc2cccc3c2C(=O)N(C)C3)n1 | human | oral | 25 mg | single dose, patients | Vd/F | 331 L |
| CCNCCCNC/C=C\CNCCCNCC | human | intravenous | 150 mg | patients, infusion | Vd | 1.55 L/kg |
| CO[C@H]1CC[C@H](N2C(=O)CNc3ncc(-c4ccc(C(C)(C)O)nc4)nc32)CC1 | human | oral | 7.5 mg | patients | Vd/F | 235 L |
| c1cnc2ccc(Nc3nc(NC4CC4)c4nc[nH]c4n3)cc2c1 | human | oral | 50 mg/m² | patients | Vd/F | 597 L |
| CC(C)(Sc1ccncc1-c1ccc(C#N)c2ccccc12)C(=O)O | male human | oral | 40 mg | single dose, fasted, healthy volunteers | Vd/F | 280 L |
| COc1ccc([C@@H]2CN(C(=O)[C@@H](O)CO)C[C@@]2(C)[C@@H](C)O)cc1OC1CN(c2ccc(C)cn2)C1 | human | oral | 10 mg | single dose, healthy volunteers | Vd/F | 57.6 L |
| Cc1cc(Nc2cc(N3CCN(C)CC3)nc(/C=C/c3ccccc3)n2)n[nH]1 | human | oral | 120 mg/m² | patients | Vd/F | 2440 L |
| C[C@@]1(c2cc(NC(=O)c3ccc(C#N)cn3)ccc2F)C=CSC(N)=N1 | human | oral | 90 mg | single dose | Vd/F | 240 L |
